Results as given in ChEMBL document CHEMBL3421610, “Antimalarial activity of 4-amidinoquinoline and 10-amidinobenzonaphthyridine derivatives” (J Med Chem, 2015).
Converted amounts (≈) assume the structure as drawn. The source made the active and inactive calls. No cut-off for these calls is given here.

Tests used:
Plasmodium falciparum [1] = assay: Antimalarial activity against chloroquine-resistant Plasmodium falciparum W2 assessed as growth inhibition after 18 hrs by [3H]-hypoxanthine uptake assay; assay type: functional, organism-based
Procedure, shortened: (§1)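 P. falciparum clones D6, W2 and TM91C235; modified semiautomated microdilution. Compounds in DMSO, diluted in RPMI 1640 with 10% human plasma, tested over (1.56-100) x 10^-9 M; final DMSO 0.25-0.5%. Inoculum 0.5% parasitemia, 1% hematocrit. 24 h incubation, then [3H]-hypoxanthine added, further 18 h. Harvested and read by scintillation counting; IC50 by nonlinear regression.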

HepG2 = assay: Cytotoxicity against human HepG2 cells after 48 hrs by MTT assay; assay type: cell-based; details: HepG2, 48 h
Procedure, shortened: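 HepG2 cells in supplemented MEM, plated at 9570 cells/well in 384-well format and incubated overnight at 37 °C, 5% CO2. Twelve duplicate 1.6-fold dilutions, 57–10,000 ng/ml, incubated 48 h. MTT added for 1 h at room temperature in the dark, formazan dissolved in acidified isopropanol, absorbance read. IC50 by sigmoidal variable-slope nonlinear regression; tryptanthrin control.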

Plasmodium falciparum [2] = assay: Antimalarial activity against chloroquine-resistant Plasmodium falciparum C235 assessed as growth inhibition after 18 hrs by [3H]-hypoxanthine uptake assay; assay type: functional, organism-based; procedure, shortened: as §1
Plasmodium falciparum [3] = assay: Antimalarial activity against chloroquine-sensitive Plasmodium falciparum D6 assessed as growth inhibition after 18 hrs by [3H]-hypoxanthine uptake assay; assay type: functional, organism-based; procedure, shortened: as §1
[4] = Half life in human liver microsomes at 1 uM by LC/MS analysis; assay type: ADME
Procedure, shortened: (§2)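 Compound at 1 µM final, diluted from […], with 0.5 mg/mL pooled human or mouse liver microsomes, NADP, MgCl2 and 0.1 M PBS pH 7.4. Reaction started with 1 U/mL G6PD and shaken at 37 °C. Aliquots quenched in cold acetonitrile at 0, 10, 20, 30 and 60 min and quantified by LC/MS. Half-life from log plot of total ion chromatogram area remaining.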

[5] = Half life in mouse liver microsomes at 1 uM by LC/MS analysis; assay type: ADME; procedure, shortened: as §2
hERG (KCNH2) = hERG (KCNH2) (Homo sapiens, UniProt Q12809); assay: Inhibition of human ERG expressed in CHL cells assessed as tail current at 10 uM after 7 mins by patch clamp assay relative to control; assay type: cell-based; details: CHL cells expressing human ERG
Sequence of hERG (KCNH2) (Q12809 whole entry): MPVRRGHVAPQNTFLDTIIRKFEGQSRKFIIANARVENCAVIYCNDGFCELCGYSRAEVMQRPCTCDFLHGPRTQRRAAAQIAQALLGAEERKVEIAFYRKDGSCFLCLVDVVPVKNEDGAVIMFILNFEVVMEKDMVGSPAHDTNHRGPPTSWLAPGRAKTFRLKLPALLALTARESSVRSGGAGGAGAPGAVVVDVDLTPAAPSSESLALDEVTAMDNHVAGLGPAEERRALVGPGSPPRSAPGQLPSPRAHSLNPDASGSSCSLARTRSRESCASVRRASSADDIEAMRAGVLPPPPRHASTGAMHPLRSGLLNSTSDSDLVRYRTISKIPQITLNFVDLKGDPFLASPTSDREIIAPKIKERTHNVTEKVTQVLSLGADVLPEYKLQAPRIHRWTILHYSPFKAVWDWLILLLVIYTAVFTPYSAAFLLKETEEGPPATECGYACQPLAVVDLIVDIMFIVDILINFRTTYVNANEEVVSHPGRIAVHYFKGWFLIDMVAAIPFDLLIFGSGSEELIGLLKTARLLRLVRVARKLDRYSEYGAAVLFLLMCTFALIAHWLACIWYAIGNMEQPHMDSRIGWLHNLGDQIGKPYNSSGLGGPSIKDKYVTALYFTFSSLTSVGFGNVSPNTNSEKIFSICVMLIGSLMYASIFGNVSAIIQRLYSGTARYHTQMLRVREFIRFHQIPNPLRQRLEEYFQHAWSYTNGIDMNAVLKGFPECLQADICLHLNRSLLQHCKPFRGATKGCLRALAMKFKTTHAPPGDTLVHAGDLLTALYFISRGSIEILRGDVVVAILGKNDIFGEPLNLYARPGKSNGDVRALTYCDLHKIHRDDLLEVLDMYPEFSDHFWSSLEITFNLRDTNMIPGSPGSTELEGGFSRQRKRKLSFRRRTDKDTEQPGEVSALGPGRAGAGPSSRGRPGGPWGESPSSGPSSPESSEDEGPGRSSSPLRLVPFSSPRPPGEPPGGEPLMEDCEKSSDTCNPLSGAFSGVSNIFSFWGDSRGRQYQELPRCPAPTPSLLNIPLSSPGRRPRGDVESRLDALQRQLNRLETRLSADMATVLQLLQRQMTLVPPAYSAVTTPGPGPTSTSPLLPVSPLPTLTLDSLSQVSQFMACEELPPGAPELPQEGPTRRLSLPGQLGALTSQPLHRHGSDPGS

Plasmodium berghei = assay: Antimalarial activity against erythrocytic stage of chloroquine resistant Plasmodium berghei ANKA infected in mouse assessed as cure rate at 160 mg/kg, po qd administered on day 3, 4 and 5 post infection measured 3 times per week for 30 days, starting from day 3 by Thompson test; assay type: functional, organism-based; design: dose 160 mg/kg
Procedure, shortened: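 Male mice of 16-20 g inoculated intraperitoneally with 5 x 10^6 erythrocytes infected with CQ-resistant P. berghei ANKA. Drug given orally as a suspension once daily on days 3, 4 and 5 post-infection, five mice per dose. Blood films from day 3, three times weekly for 30 days. Cure means parasite-negative on day 30 or surviving 30 days. Mice losing >20% body weight sacrificed.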

Row | SMILES | IC50 (Plasmodium falciparum [1]) | IC50 (HepG2) | IC50 (Plasmodium falciparum [2]) | IC50 (Plasmodium falciparum [3]) | half-life at 1 µM [4] | half-life at 1 µM [5] | inhibition at 7 min, 10 µM (hERG (KCNH2)) | Activity (Plasmodium berghei)
1 | C/C(=N/c1ccnc2cc(Cl)ccc12)NC1CCN(C)CC1 | 275 nM | > 30.3 µg/mL | 89 nM | 76 nM | > 60 min | > 60 min |  | 
2 | CCN(CC)CCC/N=C(/Nc1c2ccc(Cl)cc2nc2ccc(OC)nc12)c1ccccc1 | 5.6 nM | 3.7 µg/mL (≈ 7.77 µM) | 2.8 nM | 1.7 nM | 16 min | 26 min |  | 
3 | CCN(CC)CCC/N=C(/N=c1\ccn(CCCN(CC)CC)c2cc(Cl)ccc12)c1cccnc1 | 3920 nM | 14.1 µg/mL (≈ 27.7 µM) | 2660 nM | 2500 nM | > 60 min | > 60 min |  | 
4 | CCCCN(CCCC)CCC(O)c1cc2c(Cl)cc(Cl)cc2c2cc(C(F)(F)F)ccc12 (centres undefined) [HALOFANTRINE] |  |  |  |  |  |  | 100% | 
5 | OC(c1cc(C(F)(F)F)nc2c(C(F)(F)F)cccc12)C1CCCCN1 (centres undefined) [MEFLOQUINE] |  |  |  |  |  |  | 95% | 
6 | O=C1c2ccccc2-n2c1nc1ccccc1c2=O [TRYPTANTHRIN] |  | 0.305 µg/mL (≈ 1.23 µM) |  |  |  |  |  | 
7 | COc1ccc2nc3cc(Cl)ccc3c(N/C(=N/CCCN3CCCCC3)C(C)C)c2n1 | 3.96 nM | 2.01 µg/mL (≈ 4.42 µM) | 1.94 nM | 1.1 nM | 9 min | 8 min | 69.6% | 
8 | CCN(CC)CCC/N=C(\c1cccnc1)N(CCCN(CC)CC)c1ccnc2cc(Cl)ccc12 | 383 nM | 2.94 µg/mL (≈ 5.78 µM) | 290 nM | 34.8 nM | > 60 min | > 60 min |  | 
9 | CCN(CC)CCCN(CCCN(CC)CC)/C(=N\c1c2ccc(Cl)cc2nc2ccc(OC)nc12)C(C)C | 6.1 nM | 0.668 µg/mL (≈ 1.2 µM) | 3.2 nM | 1.1 nM | > 60 min | > 60 min | 32.5% | 
10 | COc1ccc2nc3cc(Cl)ccc3c(N(CCCN(C)C)/C(C)=N/CCCN(C)C)c2n1 | 80.8 nM | 1.7 µg/mL (≈ 3.6 µM) | 51 nM | 11.7 nM | > 60 min | > 60 min | 18.3% | 
11 | CCN(CC)CCCC(C)Nc1ccnc2cc(Cl)ccc12 (centres undefined) [CHLOROQUINE] |  | 12 µg/mL (≈ 37.6 µM) |  |  | > 60 min | > 60 min | 71% | Active
12 | CN(C)CCC/N=C(\c1ccccc1)N(CCCN(C)C)c1ccnc2cc(Cl)ccc12 | 121 nM | 5.77 µg/mL (≈ 12.8 µM) | 45.4 nM | 7.1 nM | > 60 min | > 60 min | 16.4% | 
13 | CCN(CC)CCCN(CCCN(CC)CC)/C(C)=N\c1ccnc2cc(Cl)ccc12 | 121 nM | 3 µg/mL (≈ 6.73 µM) | 33.9 nM | 15 nM | > 60 min | > 60 min | 16.2% | 
14 | CCN(CC)CCCN/C(=N\c1ccnc2cc(Cl)ccc12)c1cccnc1 | 203 nM | 7.87 µg/mL (≈ 19.9 µM) | 79.5 nM | 38.9 nM | 36 min | > 60 min | 101% | 
15 | CCN(CC)CCCN/C(C)=N\c1ccnc2cc(Cl)ccc12 | 226 nM | > 10 µg/mL | 133 nM | 138 nM | > 60 min | > 60 min |  | 
16 | CCN(CC)CCC/N=C(\c1ccccc1)N(CCCN(CC)CC)c1ccnc2cc(Cl)ccc12 | 76.8 nM | 4.09 µg/mL (≈ 8.05 µM) | 33.7 nM | 6.1 nM | > 60 min | > 60 min | 21.9% | 
17 | Clc1ccc2c(/N=C(\NCCCN3CCCCC3)c3ccccc3)ccnc2c1 | 15.7 nM | 5.12 µg/mL (≈ 12.6 µM) | 5.7 nM | 5.2 nM | 12 min | 18 min | 93% | 
18 | CCN(CC)CCC/N=C(/Nc1c2ccc(Cl)cc2nc2ccc(OC)nc12)C(C)C | 8.8 nM | 2.06 µg/mL (≈ 4.67 µM) | 3.8 nM | 2 nM | 20 min | 22 min | 86.5% | 
19 | CC(C)/C(=N/c1ccnc2cc(Cl)ccc12)NC1CCN(Cc2ccccc2)CC1 | 58.7 nM | 5.15 µg/mL (≈ 12.2 µM) | 30.9 nM | 15 nM | 25 min | 30 min | 51.8% | 
20 | C/C(=N/c1ccnc2cc(Cl)ccc12)NCCC1CCN(c2ccncc2)CC1 | 193 nM | 6.73 µg/mL (≈ 16.5 µM) | 64 nM | 36.4 nM | > 60 min | > 60 min |  | 
21 | CCN(CC)CCC/N=C(/Nc1c2ccc(Cl)cc2nc2ccc(OC)nc12)c1cccnc1 | 20.6 nM | 8.6 µg/mL (≈ 18 µM) | 8.2 nM | 7.2 nM | 32 min | 29 min | 63% | 
22 | CCN(CC)CCN/C(C)=N\c1ccnc2cc(Cl)ccc12 | 296 nM | 1.32 µg/mL (≈ 4.15 µM) | 182 nM | 189 nM | 26 min | 18 min |  | 
23 | C/C(=N/c1ccnc2cc(Cl)ccc12)NCCCN1CCOCC1 | 295 nM | > 30.3 µg/mL | 578 nM | 327 nM | 25 min | 22 min |  | 
24 | C/C(=N/c1ccnc2cc(Cl)ccc12)NCCc1ccncc1 | 617 nM | 11.3 µg/mL (≈ 34.7 µM) | 719 nM | 920 nM | 47 min | 13 min |  | 
25 | CCN(CC)CCCCCN/C(C)=N\c1ccnc2cc(Cl)ccc12 | 455 nM | 12.5 µg/mL (≈ 34.5 µM) | 175 nM | 125 nM | 56 min | > 60 min |  | 
26 | COc1ccc2nc3cc(Cl)ccc3c(N/C(=N/CCCN(C)C)C(C)C)c2n1 | 9.7 nM | 3.56 µg/mL (≈ 8.6 µM) | 4.3 nM | 2.2 nM | 33 min | 46 min | 72.1% | 
27 | Clc1ccc2c(N(CCCN3CCCCC3)/C(=N/CCCN3CCCCC3)c3ccccc3)ccnc2c1 | 16 nM | 2.45 µg/mL (≈ 4.6 µM) | 6.95 nM | 1.9 nM | 31 min | > 60 min | 21.7% | 
